For 5 compounds, Activity and Toxicity results are on record in ChEMBL document CHEMBL1122671, “Anticonvulsant activity of some 4-aminobenzamides” (J Med Chem, 1984).

Data set [1] deals with Mus musculus. The data set is described as follows: Anticonvulsant activity against scMet (subcutaneous metrazole) induced seizure at dose 600 mg/kg in mice at 4 hr; - = No activity at 600 mg/kg. The format is functional, organism-based.
Data set [2] deals with Mus musculus. Put plainly: Evaluated for toxicity by using rotarod test at dose 600 mg/kg in mice 30 min; - = No activity at 600 mg/kg. The format is organism-based. The conditions noted are these: in vivo, 0.5 h. In a few lines: (§1)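 Neurotoxicity in male Carworth Farms number-one mice dosed ip in 30% PEG 400 at 30, 100, 300 and sometimes 600 mg/kg, tested 30 min or 4 h later. Mice placed on a 1-in. knurled rod rotating at 6 rpm; toxicity means failure to stay on the rod for 1 min. Scored by the lowest toxic dose; footnotes record loss of righting reflex or lethality.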

Data set [3] has as its system Mus musculus. The data set is described as follows: Anticonvulsant activity against MES (maximal electroshock) induced seizure at dose 600 mg/kg in mice at 30 min; - = No activity at 600 mg/kg. The format is functional, organism-based. In a few lines: (§2)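 Male Carworth Farms number-one mice received the compound ip in 30% polyethylene glycol 400. Doses were 30, 100 and 300 mg/kg, with 600 mg/kg in some cases. Maximal electroshock seizure protection was scored at 30 min and 4 h after dosing. Activity is coded by the lowest effective dose.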

Data set [4] deals with Mus musculus. The data set is described as follows: Anticonvulsant activity against MES (maximal electroshock) induced seizure at dose 600 mg/kg in mice at 4 hr; - = No activity at 600 mg/kg. It is filed as functional, organism-based. The method, boiled down: as §2
The subject of data set [5] is Mus musculus. Put plainly: Evaluated for toxicity by using rotarod test in mice at 4 hr; - = No activity at 600 mg/kg. It is filed as organism-based. Set-up: dose 600 mg/kg. The conditions noted are these: in vivo. In a few lines:
as §1

Data set [6] deals with Mus musculus. Put plainly: Anticonvulsant activity against scMet (subcutaneous metrazole) induced seizure at dose 300 mg/kg in mice at 30 min; ++ = Activity at 300 mg/kg. The format is functional, organism-based.
Data set [7] relates to Mus musculus. Put plainly: Anticonvulsant activity against MES (maximal electroshock) induced seizure in mice at 30 min; + indicates activity at 600 mg/kg. The format is functional, organism-based. Set-up: dose 600 mg/kg. In a few lines:
(§3)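 Male Carworth Farms number-one mice; compounds in 30% polyethylene glycol 400, given ip at 30, 100 and 300 mg/kg, some also at 600 mg/kg. Maximal electroshock challenge at 30 min or 4 h after dosing. Scored by the lowest dose giving protection (++++ 30, +++ 100, ++ 300, + 600 mg/kg; - none at 600).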

Data set [8] has as its system Mus musculus. The data set is described as follows: Anticonvulsant activity against MES (maximal electroshock) induced seizure in mice at 4 hr; + indicates activity at 600 mg/kg. The format is functional, organism-based. Further details: dose 600 mg/kg. In a few lines:
as §3

Data set [9] concerns Mus musculus. The data set is described as follows: Evaluated for toxicity by using rotarod test in mice at 4 hr; - indicates no activity at 600 mg/kg. It is filed as organism-based. Further details: dose 600 mg/kg. Conditions: in vivo. In a few lines: as §1
The subject of data set [10] is Mus musculus. The data set is described as follows: Evaluated for toxicity by using rotarod test at in mice 30 min; - indicates no activity at 600 mg/kg. Further details: dose 600 mg/kg. It is filed as organism-based. Conditions: in vivo, 0.5 h. The method, boiled down:
as §1

For data set [11], the system named is Mus musculus. Put plainly: Anticonvulsant activity against scMet (subcutaneous metrazole) induced seizure in mice at 4 hr; - indicates no activity at 600 mg/kg. The format is functional, organism-based. Further details: dose 600 mg/kg. In a few lines: (§4)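 Male Carworth Farms number-one mice dosed ip (30% PEG 400) at 30, 100, 300 and in some cases 600 mg/kg. Pentylenetetrazole 85 mg/kg given sc as a 0.5% solution in the posterior midline, at 30 min or 4 h. Protection means no clonic spasm of at least 5 s within 30 min. Scored by the lowest protective dose.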

For data set [12], the system named is Mus musculus. The data set is described as follows: Anticonvulsant activity against scMet (subcutaneous metrazole) induced seizure in mice at 30 min; + indicates activity at 600 mg/kg. The format is functional, organism-based. Set-up: dose 600 mg/kg. The method, boiled down: as §4
Data set [13] deals with Mus musculus. The data set is described as follows: Anticonvulsant activity against scMet (subcutaneous metrazole) induced seizure in mice at 30 min; + = Activity at 600 mg/kg. The format is functional, organism-based. Further details: dose 600 mg/kg.
Data set [14] deals with Mus musculus. Put plainly: Evaluated for toxicity by using rotarod test in mice at 30 min; + = Activity at 600 mg/kg. It is filed as organism-based. Set-up: dose 600 mg/kg. Conditions: in vivo, 0.5 h. In a few lines:
as §1

In data set [15] the test system is Mus musculus. The data set is described as follows: Anticonvulsant activity against MES (maximal electroshock) induced seizure in mice at 30 min; +++ = Activity at 100 mg/kg. It is filed as functional, organism-based. Further details: dose 100 mg/kg. In a few lines: as §2
The test system of data set [16] is Mus musculus. The data set is described as follows: Evaluated for toxicity by using rotarod test in mice at 4 hr; + = Activity at 600 mg/kg. It is filed as organism-based. The conditions noted are these: in vivo. Further details: dose 600 mg/kg. The method, boiled down: as §1
For data set [17], the system named is Mus musculus. The data set is described as follows: Anticonvulsant activity against scMet (subcutaneous metrazole) induced seizure in mice at 4 hr; + = Activity at 600 mg/kg. It is filed as functional, organism-based. Set-up: dose 600 mg/kg.
Data set [18] concerns Mus musculus. The data set is described as follows: Anticonvulsant activity against MES (maximal electroshock) induced seizure in mice at 4 hr; ++ = Activity at 300 mg/kg. Set-up: dose 300 mg/kg. It is filed as functional, organism-based. The method, boiled down:
as §2

Data set [19] deals with Mus musculus. The data set is described as follows: Evaluated for toxicity by using rotarod test at in mice 30 min; + = Activity at 600 mg/kg. The conditions noted are these: in vivo, 0.5 h. It is filed as organism-based. Set-up: dose 600 mg/kg. In a few lines:
as §1

Data set [20] relates to Mus musculus. The data set is described as follows: Anticonvulsant activity against MES (maximal electroshock) induced seizure in mice at 30 min; ++ = Activity at 300 mg/kg. The format is functional, organism-based. Further details: dose 300 mg/kg. In a few lines:
as §2

Data set [21] relates to Mus musculus. Put plainly: Anticonvulsant activity against scMet (subcutaneous metrazole) induced seizure in mice at 30 min; ++ = Activity at 300 mg/kg. Further details: dose 300 mg/kg. It is filed as functional, organism-based.
In data set [22] the test system is Mus musculus. The data set is described as follows: Anticonvulsant activity against scMet (subcutaneous metrazole) induced seizure in mice at 30 min; ++ indicates activity at 300 mg/kg. It is filed as functional, organism-based. Further details: dose 300 mg/kg.
Data set [23] has as its system Mus musculus. Put plainly: Evaluated for toxicity by using rotarod test at in mice 30 min; ++ indicates activity at 300 mg/kg. The format is organism-based. Set-up: dose 300 mg/kg. Conditions: in vivo, 0.5 h. In a few lines:
as §1

The test system of data set [24] is Mus musculus. Put plainly: Anticonvulsant activity against scMet (subcutaneous metrazole) induced seizure in mice at 4 hr; ++ indicates activity at 300 mg/kg. Further details: dose 300 mg/kg. The format is functional, organism-based.
For data set [25], the system named is Mus musculus. Put plainly: Evaluated for toxicity by using rotarod test in mice at 4 hr; ++ indicates activity at 300 mg/kg. Conditions: in vivo. Set-up: dose 300 mg/kg. The format is organism-based. In a few lines: as §1
In data set [26] the test system is Mus musculus. The data set is described as follows: Anticonvulsant activity against MES (maximal electroshock) induced seizure in mice at 4 hr; Activity at 300 mg/kg. The format is functional, organism-based. Further details: dose 300 mg/kg. The method, boiled down: as §2

Consider `NC(=O)c1ccc(N)cc1`, for which the Activity result is “Not toxic” in the data set on Mus musculus [1], “Not toxic” with Mus musculus [3], “Not toxic” in the data set on Mus musculus [4] and “Activity at 300 mg/kg” in the data set with Mus musculus [6]. Further, the Toxicity entry in the data set with Mus musculus [2] and in the data set with Mus musculus [5] was “Not toxic” in each case.
`CC(Cc1ccccc1)NC(=O)c1ccc(N)cc1` (stereo not given): the Activity entry in the data set on Mus musculus [7] was “activity at 600 mg/kg”; in the data set with Mus musculus [8], “activity at 600 mg/kg”; with Mus musculus [11] it was “Not toxic”; in the data set on Mus musculus [12] it was “activity at 600 mg/kg”. Besides, the Toxicity entry in the data set with Mus musculus [9] and in the data set with Mus musculus [10] was “Not toxic” throughout.
`CCNC(=O)c1ccc(N)cc1`: the Activity result in the data set on Mus musculus [13], in the data set with Mus musculus [15], in the data set with Mus musculus [17] and in the data set on Mus musculus [18] was “Activity at 100 mg/kg” each time. For the same compound, the Toxicity result in the data set on Mus musculus [14] and in the data set with Mus musculus [16] was “Activity at 600 mg/kg” in each case.
Consider `Nc1ccc(C(=O)NCCc2ccccc2)cc1`, for which the Toxicity result with Mus musculus [19] and in the data set with Mus musculus [16] was “Activity at 600 mg/kg” each time. Moreover, the Activity result in the data set with Mus musculus [20], with Mus musculus [21], in the data set on Mus musculus [17] and with Mus musculus [18] was “Activity at 300 mg/kg” throughout.
Regarding `CC(CNC(=O)c1ccc(N)cc1)c1ccccc1` (stereo not given), the Activity entry with Mus musculus [7], in the data set on Mus musculus [22], in the data set on Mus musculus [24] and with Mus musculus [26] was “activity at 300 mg/kg” in each case. For the same compound, the Toxicity entry in the data set with Mus musculus [23] and in the data set on Mus musculus [25] was “activity at 300 mg/kg” in each case.
